What was measured:
[1] = target: T1, Adrenergic receptor alpha-2 (Rattus norvegicus, UniProt P22086+P19328+P22909); experiment: Antagonist activity at alpha-2 adrenoreceptor in Sprague-Dawley rat prostatic vas deferens assessed as reversal of clonidine-inhibited twitch responses of field-stimulated prostatic portion of vas deferens after 30 mins by Schild plot analysis; format: tissue-based
T1 sequence (P22086 whole entry): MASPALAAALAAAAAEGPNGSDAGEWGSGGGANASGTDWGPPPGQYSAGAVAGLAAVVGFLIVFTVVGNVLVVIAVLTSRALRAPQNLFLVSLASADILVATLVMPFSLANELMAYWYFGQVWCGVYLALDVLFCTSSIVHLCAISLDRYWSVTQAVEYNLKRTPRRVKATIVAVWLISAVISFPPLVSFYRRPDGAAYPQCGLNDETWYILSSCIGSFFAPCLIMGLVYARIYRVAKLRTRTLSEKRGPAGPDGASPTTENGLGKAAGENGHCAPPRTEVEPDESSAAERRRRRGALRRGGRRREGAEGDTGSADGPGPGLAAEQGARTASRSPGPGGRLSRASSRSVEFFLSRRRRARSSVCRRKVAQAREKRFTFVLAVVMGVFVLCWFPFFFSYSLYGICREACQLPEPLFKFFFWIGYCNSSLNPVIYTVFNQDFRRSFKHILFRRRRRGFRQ
T1 sequence (P19328 whole entry): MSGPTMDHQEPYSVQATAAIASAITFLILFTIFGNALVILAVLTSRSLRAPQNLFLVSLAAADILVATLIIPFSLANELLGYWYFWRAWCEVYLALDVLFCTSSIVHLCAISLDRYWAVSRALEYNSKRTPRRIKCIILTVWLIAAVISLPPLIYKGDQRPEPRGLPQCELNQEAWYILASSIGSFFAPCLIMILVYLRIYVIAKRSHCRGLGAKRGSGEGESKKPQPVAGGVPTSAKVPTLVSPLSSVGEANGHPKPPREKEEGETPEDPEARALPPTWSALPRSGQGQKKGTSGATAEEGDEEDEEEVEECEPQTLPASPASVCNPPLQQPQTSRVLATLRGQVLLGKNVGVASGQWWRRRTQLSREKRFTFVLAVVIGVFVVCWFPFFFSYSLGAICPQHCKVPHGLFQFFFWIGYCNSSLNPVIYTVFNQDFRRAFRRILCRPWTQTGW
T1 sequence (P22909 whole entry): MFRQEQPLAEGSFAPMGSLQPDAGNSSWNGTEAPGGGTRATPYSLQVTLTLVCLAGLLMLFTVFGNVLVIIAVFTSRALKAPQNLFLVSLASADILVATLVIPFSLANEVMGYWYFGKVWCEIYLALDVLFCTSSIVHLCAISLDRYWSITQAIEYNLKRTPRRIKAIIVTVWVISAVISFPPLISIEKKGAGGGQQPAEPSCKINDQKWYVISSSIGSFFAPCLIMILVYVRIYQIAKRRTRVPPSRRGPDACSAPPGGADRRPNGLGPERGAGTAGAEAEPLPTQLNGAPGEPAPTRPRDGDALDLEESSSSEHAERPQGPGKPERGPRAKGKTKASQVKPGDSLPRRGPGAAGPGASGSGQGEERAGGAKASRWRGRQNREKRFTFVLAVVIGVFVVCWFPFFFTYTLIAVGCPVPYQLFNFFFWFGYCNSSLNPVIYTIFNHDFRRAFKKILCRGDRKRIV
Procedure, shortened: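 Prostatic vas deferens in bath with propranolol 1 μM and desipramine 0.01 μM throughout. A cumulative clonidine control curve was run, then a second curve after 30 min antagonist equilibration. pA₂ from Schild plot of log(DR−1) vs log[antagonist], at least three antagonist concentrations, 3−5 repeats each.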

[2] = target: T2, Alpha-1B adrenergic receptor (Rattus norvegicus, UniProt P15823); experiment: Antagonist activity at alpha-1B adrenoreceptor in Sprague-Dawley rat spleen assessed as inhibition of phenylephrine-induced tissue contraction after 30 mins by Schild plot analysis; settings: read-out: pA2 (converted)
T2 sequence (P15823 whole entry): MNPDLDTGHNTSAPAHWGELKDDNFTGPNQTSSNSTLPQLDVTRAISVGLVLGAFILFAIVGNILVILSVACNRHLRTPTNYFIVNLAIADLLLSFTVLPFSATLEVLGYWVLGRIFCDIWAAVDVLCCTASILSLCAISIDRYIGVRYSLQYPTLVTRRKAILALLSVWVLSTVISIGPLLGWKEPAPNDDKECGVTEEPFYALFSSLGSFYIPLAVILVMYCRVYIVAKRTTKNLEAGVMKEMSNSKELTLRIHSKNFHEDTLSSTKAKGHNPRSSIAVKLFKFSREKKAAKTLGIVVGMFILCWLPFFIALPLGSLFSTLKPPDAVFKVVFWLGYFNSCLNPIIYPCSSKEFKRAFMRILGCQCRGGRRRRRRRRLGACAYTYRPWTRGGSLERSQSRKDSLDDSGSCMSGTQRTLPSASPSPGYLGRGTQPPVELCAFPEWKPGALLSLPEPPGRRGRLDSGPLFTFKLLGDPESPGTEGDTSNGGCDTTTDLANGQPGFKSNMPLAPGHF
Procedure, shortened: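 Spleen from 250−300 g rats in gassed physiological salt solution with desipramine 0.01 μM and propranolol 1 μM. Isometric cumulative phenylephrine curves were run at 30 min intervals, the first discarded and the second taken as control, then a new curve after 30 min antagonist equilibration. pA₂ from Schild plot, at least three antagonist concentrations, each tested 3−5 times.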

[3] = target: T3, Alpha-1A adrenergic receptor (Rattus norvegicus, UniProt P43140); experiment: Antagonist activity at alpha-1A adrenoreceptor in Sprague-Dawley rat prostatic vas deferens assessed as inhibition of noradrenaline-induced tissue contraction after 30 mins by Schild plot analysis; settings: read-out: pA2 (converted)
T3 sequence (P43140 whole entry): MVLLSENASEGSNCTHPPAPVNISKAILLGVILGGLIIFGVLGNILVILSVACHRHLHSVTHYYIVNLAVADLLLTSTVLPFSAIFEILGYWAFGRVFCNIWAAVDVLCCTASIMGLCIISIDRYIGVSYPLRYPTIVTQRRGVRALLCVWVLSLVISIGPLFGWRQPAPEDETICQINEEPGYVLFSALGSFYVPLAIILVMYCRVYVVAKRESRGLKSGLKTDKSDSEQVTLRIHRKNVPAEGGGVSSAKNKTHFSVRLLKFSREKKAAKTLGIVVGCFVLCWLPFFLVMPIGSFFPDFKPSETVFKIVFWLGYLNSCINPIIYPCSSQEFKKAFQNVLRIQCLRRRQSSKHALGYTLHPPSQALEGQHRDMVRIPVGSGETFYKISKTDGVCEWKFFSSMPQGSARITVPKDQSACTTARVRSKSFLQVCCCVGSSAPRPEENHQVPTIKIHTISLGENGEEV
Procedure, shortened: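 Cumulative isotonic (−)-noradrenaline curves were run at 30 min intervals, the first discarded and the second taken as control, then a third after 30 min with antagonist. pA₂ from Schild plot, at least three antagonist concentrations, each tested 3−5 times.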

| pA2 [1] | Kb [2] [nM] | Kb [3] [nM] | SMILES |
| --- | --- | --- | --- |
| 6.63 | 3.24 | 33.9 | COc1ccc2c(c1OCCNC[C@H]1COc3ccccc3O1)OCC2.Cl |
| 6.05 | 0.832 | 9.33 | COc1ccc2c(c1OCCNC[C@H]1COc3ccccc3O1)NCC2.Cl.Cl |
| 6.55 | 2.09 | 5.5 | COc1ccc2ccoc2c1OCCNC[C@H]1COc2ccccc2O1.Cl |
| 6.09 | 17 | 4.9 | COc1ccc2cc[nH]c2c1OCCNC[C@H]1COc2ccccc2O1 |

— ChEMBL document CHEMBL2417545, “6-methoxy-7-benzofuranoxy and 6-methoxy-7-indolyloxy analogues of 2-[2-(2,6-Dimethoxyphenoxy)ethyl]aminomethyl-1,4-benzodioxane (WB4101):1 discovery of a potent and selective α1D-adrenoceptor antagonist” (J Med Chem, 2013)
